Screening results (PubChem)
DAT uptake mod: changed human dopamine transporter uptake under cocaine IC80; Q01959; LLC-PK1 hDAT cells, [14C]-dopamine uptake with cocaine IC80; actives deviate in either direction; B-score at 10 µM; 110,000 tested, 1.3% active;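 active means Z score or B-score, a plate-position-corrected score, falls beyond the plate's 99.7% confidence bounds, in either direction; inactive means both scores lie inside the 99.7% bounds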
Target sequence (Q01959 whole entry, looked up): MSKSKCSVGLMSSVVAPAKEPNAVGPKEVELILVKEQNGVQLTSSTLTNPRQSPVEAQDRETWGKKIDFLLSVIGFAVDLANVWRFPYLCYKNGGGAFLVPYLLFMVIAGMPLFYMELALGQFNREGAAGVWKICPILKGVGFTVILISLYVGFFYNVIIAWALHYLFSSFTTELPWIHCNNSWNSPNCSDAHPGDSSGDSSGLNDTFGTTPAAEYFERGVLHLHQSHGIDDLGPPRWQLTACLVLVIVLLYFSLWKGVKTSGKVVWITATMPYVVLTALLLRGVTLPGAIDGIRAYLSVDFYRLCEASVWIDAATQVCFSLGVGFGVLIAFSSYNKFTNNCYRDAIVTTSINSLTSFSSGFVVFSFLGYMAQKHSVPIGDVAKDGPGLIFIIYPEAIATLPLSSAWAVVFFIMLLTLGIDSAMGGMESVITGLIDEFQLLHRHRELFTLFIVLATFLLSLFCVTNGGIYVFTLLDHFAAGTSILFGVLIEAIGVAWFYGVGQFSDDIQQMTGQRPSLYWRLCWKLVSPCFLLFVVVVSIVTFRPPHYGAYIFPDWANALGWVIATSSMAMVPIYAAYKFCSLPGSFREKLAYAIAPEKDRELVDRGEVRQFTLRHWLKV
D1 mod: allosteric modulators of human D1 dopamine receptor; 58,000 tested, 5.9% active; P21728; AID 641; HEK293 D1, CRE-luciferase, dopamine EC30 potentiation; actives deviate in either direction; B-score at 10 µM;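 active means luminescence count or its row- and column-corrected plate score outside the 99.7% band of the plate's sample wells, on either side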
M1 antag: M1 muscarinic receptor (rat) antagonism; AID 628; CHO-M1 cells, Fluo-4 calcium, ACh EC80 antagonist mode; stronger effect = lower value; P08482; B-score at 10 µM; 64,000 tested, 3.4% active;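 active means calcium fluorescence response, raw or row-and-column corrected B-score, differing from the plate sample mean either way at a set confidence level, mostly lower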
M1 ag: agonists of M1 muscarinic receptor. CHO-M1 cells, Fluo-4 calcium fluorescence, agonist mode; stronger effect = higher value. AID 626. B-score at 10 µM. 64,000 tested, 3% active;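 active means fluorescence rise, raw or as B-score row- and column-corrected plate score, outside the 99.7% band of its plate's samples, either direction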
Jurkat viability: cytotoxicity toward Jurkat cells. Jurkat E6.1 viability, ATP luminescence, 48 h. inhibition, % at 4 µM. 56,000 tested, 1.2% active;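 active means inhibition above the mean inhibition of all tested compounds plus 3 SD, cut at about 28% in these data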
HEK293 NFkB inh: inhibitors of the PMA/ionomycin-induced NF-kB reporter in HEK293 cells; HEK-293 NF-kB luciferase reporter, luminescence; inhibition, % at 3 µM; 62,000 tested, 0.21% active;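 active means inhibition above the mean of all tested compounds plus 3 SD, cut at about 40% in these data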
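System – HEK-293 cells with stable firefly luciferase reporter driven by four HIV NF-kB elements · Doses – one dose, 3 µM · Schedule – 1 h compound pre-incubation, 16 h PMA/ionomycin at 37 °C · Technique – luminescence from luciferase substrate reagent · Measure – percent inhibition normalized per plate to DMSO and reference-inhibitor controls · Replicates – tested once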
D1 PAM confirm: D1 receptor (human) allosteric modulation, confirmed | HEK293 D1 CRE-luciferase, dopamine EC30 potentiation; stronger effect = higher value | shares compounds with D1 mod | luminescence at 10 µM | 2,200 tested, 88% active;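 active means luminescence in either of two replicates above the same-plate mean plus 3 SD of the low-dose dopamine control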
D1 no dopamine: activates D1 CRE-luciferase signal without dopamine present; luminescence at 10 µM; shares compounds with D1 mod; HEK293 D1 CRE-luciferase, luminescence, no dopamine; stronger effect = higher value; AID 646; 1,900 tested, 0.8% active; in the data active means luminescence above about 3900
Isoprot counter: isoproterenol response counter-screen activity for D1 modulators | calls only at 10 µM | shares compounds with D1 mod | 2,200 tested, 63% active | AID 647 | HEK293 D1 CRE-luciferase, isoproterenol EC30 counter-screen;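 active means luminescence in either replicate above plate mean of wells with a partly effective reference agonist dose plus 3 SD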;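 further: isoproterenol raises cAMP through native beta-adrenoceptor Gs so signal bypasses D1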
Of the large screens only hits and unclear results are named; the others gave an inactive call (follow-up assays come after a bar, where shown). This is a sample that favours compounds with a hit; in the whole collection about 7.6% have one here.

CCSc1nnc(-c2ccc(S(=O)(=O)N3CCCC3)cc2)n1C	none (no result: M1 antag, M1 ag)
Nc1nc(CSc2ccccn2)nc(Nc2ccccc2)n1	D1 mod 3.6 (no result: Jurkat viability) | D1 PAM confirm 10684 | Isoprot counter active
O=C(NCCCN1CCN(c2ccccc2F)CC1)C1CC(=O)N(C2CCCC2)C1 (stereo not drawn)	none (no result: D1 mod, M1 antag, M1 ag, Jurkat viability, HEK293 NFkB inh)
COc1cc2c(cc1OC)-c1cc(NC3CCCC3)nc(=O)n1CC2	D1 mod 8.48 | D1 PAM confirm 14200 | D1 no dopamine inactive | Isoprot counter active
Cc1ccc(Nc2nc(N)nc(CSc3nnnn3-c3ccccc3)n2)cc1	D1 mod 7.1 | D1 PAM confirm 9096 | Isoprot counter inactive
CCS(=O)(=O)N1CCN(C(=O)c2cc(OC)cc(OC)c2)CC1	none
Cc1cc(NS(=O)(=O)c2ccc(NC(=O)CCc3ccccc3)cc2)no1	none (no result: M1 antag, M1 ag)
CCn1c(=NC(=O)c2ccc(N3C(=O)CCC3=O)cc2)sc2c(OC)ccc(OC)c21	D1 mod 9.9 | D1 PAM confirm 22036 | D1 no dopamine inactive | Isoprot counter active
COC(=O)c1c(-c2cccs2)csc1NC(=O)CN1CCOCC1	D1 mod 28 | D1 PAM confirm 18224 | D1 no dopamine inactive | Isoprot counter active
CC(C)(C)OC(=O)N1CCC(c2c(C(=O)O)cnn2-c2ccccc2)CC1	none
Cc1nn(Cc2ccc(Cl)cc2)c(C)c1N	none (no result: D1 mod, M1 antag, M1 ag, Jurkat viability, HEK293 NFkB inh)
CCn1ncc2c1C(=O)NC1c3ccccc3C(=O)N21 (stereo not drawn)	D1 mod 17 | D1 PAM confirm 21460 | Isoprot counter active
CSc1cc(-c2ccccc2)n(Cc2ccc(Cl)cc2Cl)c(=O)c1C#N	none (no result: D1 mod, M1 antag, M1 ag, Jurkat viability, HEK293 NFkB inh)
COc1ccc(C(C#N)N2CCCCC2)cc1OC (stereo not drawn)	none
CC(C)C[C@H](NC(=O)c1[nH]cnc1C(=O)N[C@@H](C)c1ccccc1)C(=O)OC(C)(C)C	none (no result: D1 mod, M1 antag, M1 ag, Jurkat viability, HEK293 NFkB inh)
Cc1cc(=O)n(CC=C(Cl)Cl)c2ccccc12	D1 mod 2.94 | D1 PAM confirm 7272 | D1 no dopamine inactive | Isoprot counter inactive
CCSc1nnc(NC(=O)C2CCCN(S(=O)(=O)c3cnc[nH]3)C2)s1 (stereo not drawn)	none
CCOc1ccccc1NC(=O)CN(C)S(=O)(=O)c1cccc2nsnc12	D1 mod 4.7 | D1 PAM confirm 6432 | D1 no dopamine inactive | Isoprot counter inactive
CCOC(=O)C1CCCN(Cc2ccc3c(c2)OCO3)C1 (stereo not drawn)	none
COc1ccc(N2CCN(Cc3nc4c(c(=O)n(C)c(=O)n4C)n3CCc3ccccc3)CC2)cc1	D1 mod 3.54 | D1 PAM confirm inactive | D1 no dopamine inactive | Isoprot counter active
CCc1cccc2c(C#N)cn(CC(=O)NCCOC)c12	D1 mod 2.95 | D1 PAM confirm inactive | D1 no dopamine inactive | Isoprot counter inactive
O=c1c2c(n3cnnc3n1-c1ccccc1)-c1ccccc1CC21CCCCC1	none (no result: D1 mod, M1 antag, M1 ag, Jurkat viability, HEK293 NFkB inh)
CCOc1nc(C)ccc1-c1noc(-c2ccco2)n1	D1 mod 7.25 | D1 PAM confirm 16212 | D1 no dopamine inactive | Isoprot counter active
CCCCN(c1ccccc1)c1ncnc2nc[nH]c12	D1 mod 11.6 | D1 PAM confirm 11140 | D1 no dopamine inactive | Isoprot counter active
CCCCOC(=O)C1=C(C)Nc2ncnn2C1c1ccc(OC)c(OC)c1 (stereo not drawn)	none
COc1ccc(CCNC(=O)C2CC3Cn4c(nc5ccccc54)C3N2Cc2ccccc2)cc1 (stereo not drawn)	none (no result: D1 mod, M1 antag, M1 ag, Jurkat viability, HEK293 NFkB inh)
CCOc1cc(NC(=S)NCC(C)C)c(OCC)cc1NC(=O)c1cccs1	none (no result: D1 mod, M1 antag, M1 ag, Jurkat viability, HEK293 NFkB inh)
CC(C)(C)c1cc(NC(=O)COC(=O)C2CC2)n(-c2ccccc2)n1	none
COC(=O)c1cc2sc(Cl)cc2n1CC(=O)N1CCCc2ccccc21	D1 mod 5.45 | D1 PAM confirm 9576 | D1 no dopamine inactive | Isoprot counter inactive
CCCc1[nH]nc2c1C(c1ccc(OC)cc1OC)C(C#N)=C(N)O2 (stereo not drawn)	D1 mod 7.7 | D1 PAM confirm 14308 | D1 no dopamine inactive | Isoprot counter active
O=C(NCCc1c[nH]c2ccccc12)C1CCN(c2nnc(N3CCCC3=O)s2)CC1	none
COc1nc(C)ccc1-c1noc(-c2ccncc2)n1	D1 mod 6.73 | D1 PAM confirm 7856 | D1 no dopamine inactive | Isoprot counter inactive
Cn1nnnc1Sc1ncnc2scc(-c3ccc(F)cc3)c12	D1 mod 12 (no result: DAT uptake mod) | D1 PAM confirm inactive | D1 no dopamine inactive | Isoprot counter inactive
CCOC(=O)C1=C(N)c2ccccc2CC1C(C)C (stereo not drawn)	none (no result: Jurkat viability, HEK293 NFkB inh)
Cc1ccc(-c2nc3cccnc3s2)cc1NS(=O)(=O)c1ccc2c(c1)OCCO2	none (no result: D1 mod, M1 antag, M1 ag, Jurkat viability, HEK293 NFkB inh)
COc1cccc(-n2c(SCc3c(C)noc3C)nnc2-c2cccc(S(=O)(=O)N(C)C)c2)c1	D1 mod 9.09 | D1 PAM confirm 12244 | D1 no dopamine inactive | Isoprot counter active
CC(C)Cn1nc(NS(=O)(=O)c2ccccc2)c2cc3ccccc3nc21	none (no result: M1 antag, M1 ag)
CC(C)n1c(SCC(=O)N2c3ccccc3Sc3ccccc32)nc2c1c(=O)n(C)c(=O)n2C	D1 mod 5.2 | D1 PAM confirm 12564 | Isoprot counter active
CC(C)Sc1nnc([C@H](C)NC(=O)OC(C)(C)C)o1	none
Cc1ccc(-n2nc3c(c2NC(=O)c2ccc(Br)o2)CSC3)c(C)c1	D1 mod 4.8 (no result: Jurkat viability) | D1 PAM confirm inactive | D1 no dopamine inactive | Isoprot counter inactive
CCOC(=O)c1c(C)c(C(=O)NCc2ccc3c(c2)OCO3)c(C)n1C	D1 mod 4.3 | D1 PAM confirm 5908 | D1 no dopamine inactive | Isoprot counter inactive
Cc1cc(=O)c2n(Cc3ccc(Cl)cc3)nc[n+]2[nH]1	D1 mod 4.7 | D1 PAM confirm 8876 | D1 no dopamine inactive | Isoprot counter inactive
COc1ccc(OC)c(C2C=C(c3ccc(C)c(C)c3)Nc3nnnn32)c1 (stereo not drawn)	D1 mod 3.9 | D1 PAM confirm 6516 | D1 no dopamine inactive | Isoprot counter inactive
CCc1ccc(C2CC(c3ccccc3)Nc3nc(N)nn32)cc1 (stereo not drawn)	none
Nc1nc2n(n1)C(c1cccc(Br)c1)CC(c1ccccc1)N2 (stereo not drawn)	D1 mod 37 | D1 PAM confirm 18056 | D1 no dopamine inactive | Isoprot counter active
CCc1nnc(NC(=O)CSc2nc(C)c3c(c2C#N)CCCC3)s1	D1 mod 5.8 (no result: Jurkat viability, HEK293 NFkB inh) | D1 PAM confirm 11752 | Isoprot counter active
O=S(=O)(c1cc(Cl)ccc1Cl)n1nnc2ccccc21	none
CC(C)Cc1cc(-c2ccco2)c(C#N)c(N)n1	D1 mod 27.5 (no result: DAT uptake mod) | D1 PAM confirm 29116 | D1 no dopamine inactive | Isoprot counter active
N#Cc1c(-c2ccco2)cc(-c2ccc(F)cc2)nc1N	D1 mod 9.94 | D1 PAM confirm 16300 | D1 no dopamine inactive | Isoprot counter active
CC(C)Cn1c2c(c(O)c(C(=O)Nc3ncccc3O)c1=O)CCCC2	none
